Screens as filed in PubChem.
TRPC4 potent = TRPC4 (mouse) allosteric potentiation; B-score at 10 µM; Q9QUQ5; 310,000 compounds, 0.42% hits; HEK293 TRPC4beta/mu-opioid, DAMGO EC20, Fluo-4 Ca2+ flux; hits give high values; AID 2227;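 active means B-score of calcium response area above 5 SD of library B-scores, with initial fluorescence ratio within 5 SD of library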
TRPC4 block = blocks the mouse TRPC4 cation channel; Q9QUQ5; AID 2247; B-score at 10 µM; 300,000 compounds, 0.39% hits; HEK293 TRPC4beta/mu-opioid, DAMGO-evoked Fluo4 calcium flux; hits give low values;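 active means B-score over 3 SD under the library average, no early fluorescence shift, positive overall ratio signal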
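test system = HEK293 cells with stable TRPC4beta plus mu-opioid receptor expression | detection = Fluo4 Ca2+ flux fluorescence | read-out = integrated fluorescence ratio relative to baseline, converted to per-well B score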
TRPC6 activator = activates the mouse TRPC6 cation channel; Q61143; HEK293-TRPC6 membrane potential dye fluorescence; hits give high values; B-score at 10 µM; 310,000 compounds, 0.13% hits;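 active means B-score of the integrated fluorescence ratio above library mean plus 3 SD, and starting fluorescence ratio within library mean plus 5 SD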;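 further: higher score means more depolarization so channel activation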
Target sequence (Q61143 whole entry, looked up): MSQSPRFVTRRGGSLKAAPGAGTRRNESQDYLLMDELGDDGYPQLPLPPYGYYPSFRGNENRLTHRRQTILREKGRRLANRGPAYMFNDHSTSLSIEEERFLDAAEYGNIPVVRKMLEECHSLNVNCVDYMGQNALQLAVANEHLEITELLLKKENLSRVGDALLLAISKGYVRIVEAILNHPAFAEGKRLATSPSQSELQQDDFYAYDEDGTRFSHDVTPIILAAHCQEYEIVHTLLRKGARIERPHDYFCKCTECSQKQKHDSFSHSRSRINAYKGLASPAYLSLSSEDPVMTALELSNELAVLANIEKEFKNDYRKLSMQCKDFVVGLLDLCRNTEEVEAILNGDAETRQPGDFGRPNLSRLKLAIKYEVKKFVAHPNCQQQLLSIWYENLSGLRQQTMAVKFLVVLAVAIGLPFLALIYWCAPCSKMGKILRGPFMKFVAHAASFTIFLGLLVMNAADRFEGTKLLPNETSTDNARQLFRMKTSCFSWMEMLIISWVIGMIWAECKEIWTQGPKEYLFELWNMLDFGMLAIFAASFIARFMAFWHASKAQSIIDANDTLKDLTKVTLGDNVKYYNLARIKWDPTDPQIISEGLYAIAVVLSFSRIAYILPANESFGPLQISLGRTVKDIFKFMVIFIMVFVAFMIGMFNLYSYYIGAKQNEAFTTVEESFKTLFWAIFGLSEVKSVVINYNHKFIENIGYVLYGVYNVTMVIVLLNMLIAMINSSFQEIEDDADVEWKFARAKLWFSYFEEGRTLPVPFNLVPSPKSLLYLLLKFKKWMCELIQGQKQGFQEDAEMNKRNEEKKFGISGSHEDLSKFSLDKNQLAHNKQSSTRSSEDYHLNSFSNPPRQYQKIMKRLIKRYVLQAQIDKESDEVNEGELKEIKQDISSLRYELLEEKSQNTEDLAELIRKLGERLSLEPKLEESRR
TRPC4 agonist = activators of mouse TRPC4 channel. Q9QUQ5. HEK293 TRPC4beta/mu-opioid, Fluo4 calcium fluorescence; hits give high values. B-score at 10 µM. 310,000 compounds, 0.49% hits. AID 2237;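 active means B-score above 5 SD of library B-scores, and initial fluorescence ratio not above library mean plus 5 SD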;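 further: positive B-score marks a calcium rise read as TRPC4 activation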
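Material: TRPC4beta and mu-opioid receptor HEK293 stable cells | Incubation: 45 min room-temperature Fluo4 loading, 110 s read | Detection: Kinetic Fluo4 calcium fluorescence | Measure: Integrated baseline-normalised fluorescence ratio, converted to per-well B score | Benchmarks: Low control buffer alone, high control maximal DAMGO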
TRPC6 inh = mouse TRPC6 channel inhibition | HEK293-TRPC6, membrane potential dye, ACh-evoked depolarization; hits give low values | 310,000 compounds, 1.1% hits | Q61143 | B-score at 10 µM;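 active means B-score under library mean minus 3 SD, initial fluorescence not abnormally high, positive integrated signal ratio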;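 further: B-score derived from integrated fluorescence ratio over the kinetic read; more negative B-score means stronger inhibition of depolarization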
HEK293 TRPC6 ctr = parental HEK293 nonspecific activity of TRPC6 modulators; shares compounds with TRPC6 inh; membrane potential dye fluorescence; membrane potential signal change, % at 10 µM; 2,400 compounds, 51% hits; AID 488924;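 active means membrane potential signal moves up or down beyond 5 SD from buffer-only wells, on both duplicate plates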
HEK293 MPD ctr 2 = parental HEK293 nonspecific activity of TRPC6 modulators, second screen; shares compounds with TRPC6 inh; membrane potential dye fluorescence; after compound, maximal acetylcholine stimulation; inhibition, % at 10 µM; 2,400 compounds, 14% hits; AID 488926;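 active means membrane potential signal drops by more than 5 SD from the mean control signal, in both duplicate plates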
TRPC4 ctr mod = mouse TRPC4 off-target activity of TRPC6 modulators. shares compounds with TRPC6 inh. HEK293 TRPC4/mu-opioid, membrane potential fluorescence. percent change from control (negative = decrease, positive = increase), % at 10 µM. 2,400 compounds, 69% hits;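 active means membrane potential signal moved up or down beyond 5 SD of buffer control wells, in both duplicate plates, actives on both sides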
TRPC4 ctr inh 2 = second check of whether TRPC6 modulators also affect mouse TRPC4; HEK293 TRPC4/mu-opioid, membrane potential dye fluorescence; stimulated with maximal-effect DAMGO; 2,400 compounds, 55% hits; shares compounds with TRPC6 inh; inhibition, % at 10 µM;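 active means drop in membrane potential signal beyond 5 SD of the control wells in both duplicate plates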;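 further: TRPC4 counter screen for TRPC6 hits run under conditions tuned for TRPC6 not TRPC4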
TRPC6 inh conf = mouse TRPC6 inhibitor confirmation; shares compounds with TRPC6 inh; HEK293-TRPC6, membrane potential dye, ACh-evoked depolarization; inhibition, % at 10 µM; 3,300 compounds, 43% hits; AID 488960;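 active means fluorescence ratio falls more than 5 SD below the full-stimulation control mean, in both duplicate runs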;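 further: integrated fluorescence ratio of peak minus minimum over baseline after agonist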
TRPC6 act conf = mouse TRPC6 activator confirmation | shares compounds with TRPC6 inh | HEK293-TRPC6 membrane potential dye fluorescence, FDSS | activation, % at 10 µM | 2,800 compounds, 11% hits;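 active means ratio signal rise beyond 5 SD above unstimulated control wells' mean, seen in both duplicate runs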
Each line names hits and unclear results; the compound was inactive in the other large screens (follow-up assays come after a bar, where shown). Most compounds without a hit are left out; they make up all but 2.3% or so of the library.

Cc1oc(-c2ccc(Cl)cc2)nc1CN1CCC(C(=O)NCc2ccco2)CC1	TRPC4 block -6, TRPC6 activator 12 | HEK293 TRPC6 ctr inactive | HEK293 MPD ctr 2 inactive | TRPC4 ctr mod 8.0% | TRPC4 ctr inh 2 72% | TRPC6 act conf 122%
Cc1ccc(C)c2[nH]c(=O)c(C(c3nnnn3CCc3ccccc3)N3CCOCC3)cc12 (stereo not given)	none
CC(=O)c1ccc(N2CCN(C(=O)CCC(=O)Nc3ccc4nc(N5CCN(C)CC5)cc(C)c4c3)CC2)cc1	TRPC6 activator 13 | HEK293 TRPC6 ctr inactive | HEK293 MPD ctr 2 inactive | TRPC4 ctr mod 16% | TRPC4 ctr inh 2 inactive | TRPC6 inh conf inactive | TRPC6 act conf inactive
COc1ccccc1Nc1cc(C(=O)NCCCN2CCOCC2)c2ccccc2n1	none
CCOc1ccc(NC(=O)[C@@H]2CCC(=O)N2C2OC(=O)c3ccccc32)cc1 (stereo not given in full)	none
O=C(CC1CCCC1)Nc1ccc(Br)cc1	none
Cc1ccc(S(=O)(=O)NNC(=O)c2ccc3ccccc3n2)cc1	none
COc1cccc(CNc2nc3ccccc3n2CCN2CCCCC2)c1	TRPC6 inh -6.1 | HEK293 TRPC6 ctr inactive | HEK293 MPD ctr 2 inactive | TRPC4 ctr mod inactive | TRPC4 ctr inh 2 56% | TRPC6 inh conf 35% | TRPC6 act conf inactive
COC(=O)c1ccc2nc(C)cc(Nc3ccccc3C)c2c1	TRPC6 inh -5.88 | HEK293 TRPC6 ctr -149.0% | HEK293 MPD ctr 2 inactive | TRPC4 ctr mod -25.0% | TRPC4 ctr inh 2 43.0% | TRPC6 inh conf 58.0% | TRPC6 act conf inactive
Cc1cccc(COC(=O)C(Cc2ccccc2)NC(N)=O)c1 (stereo not given)	none
O=C(Nc1cc(C(F)(F)F)ccc1-n1cnc2ccccc21)c1ccccc1	TRPC6 inh -5.3 | HEK293 TRPC6 ctr 106% | HEK293 MPD ctr 2 inactive | TRPC4 ctr mod 19% | TRPC4 ctr inh 2 inactive | TRPC6 inh conf 47%
CCN(CC)C(=O)CSc1nnc(CNc2ccc(F)cc2)n1-c1ccccc1	none
Cc1ccc(Nc2c(-c3ccc(N4CCOCC4)cc3)nc3ncccn23)cc1C	TRPC6 inh -6.1 | HEK293 TRPC6 ctr inactive | HEK293 MPD ctr 2 inactive | TRPC4 ctr mod -26% | TRPC4 ctr inh 2 80% | TRPC6 inh conf inactive | TRPC6 act conf inactive
CSc1ccc(CNC(=O)Cc2ccc(NC(=O)C3=C(C)OCCS3)cc2)cc1	none
CCN(CC)Cc1c(O)ccc2cc(-c3nc4ccccc4n3C)c(=O)oc12	none
Cc1cccc2c(=O)cc(C)n(CC(=O)N3CCCCC3)c12	TRPC6 inh -6.2 | HEK293 TRPC6 ctr -260% | HEK293 MPD ctr 2 inactive | TRPC4 ctr mod -46% | TRPC4 ctr inh 2 28% | TRPC6 inh conf inactive | TRPC6 act conf inactive
O=C1N/C(=N\S(=O)(=O)Cc2ccccc2)S/C1=C/c1cc([N+](=O)[O-])ccc1O	TRPC6 activator 12.7 | HEK293 TRPC6 ctr 177.0% | HEK293 MPD ctr 2 inactive | TRPC4 ctr mod 33.0% | TRPC4 ctr inh 2 inactive | TRPC6 inh conf inactive | TRPC6 act conf 121.5%
Cn1nccc1C(=O)N1CCCC(N2CCN(Cc3ccc4c(c3)OCO4)CC2)C1 (stereo not given)	none
CCN(CC)CCNc1ccnc2cc(Cl)ccc12	TRPC6 inh -12 | HEK293 TRPC6 ctr -333% | HEK293 MPD ctr 2 70% | TRPC4 ctr mod -50% | TRPC4 ctr inh 2 71% | TRPC6 inh conf 73% | TRPC6 act conf inactive
CCN(CCCNc1ncnc2nc[nH]c12)c1cccc(C)c1	TRPC6 inh -6.3 | HEK293 TRPC6 ctr inactive | HEK293 MPD ctr 2 inactive | TRPC4 ctr mod inactive | TRPC4 ctr inh 2 inactive | TRPC6 inh conf inactive | TRPC6 act conf inactive
COc1ccc(/C(O)=C2/C(=O)C(=O)N(c3ccccn3)C2c2ccc(F)cc2)cc1 (stereo not given)	none
Cc1[nH]c2c(Cl)cccc2c(=O)c1CN1CCCCCC1	TRPC6 inh -5.9 | HEK293 TRPC6 ctr -73% | HEK293 MPD ctr 2 inactive | TRPC4 ctr mod -18% | TRPC4 ctr inh 2 inactive | TRPC6 inh conf inactive | TRPC6 act conf inactive
COC(=O)C1=C(C(=O)OC)[C@@H]2N(C)c3ccccc3[C@@]23C[C@@H](C(=O)OC)N(C(=O)c2cc(C)oc2C)C3=N1	none
CC1CC(C)(C)N(C(=O)CN2C(=O)c3ccccc3C2=O)c2ccccc21 (stereo not given)	TRPC4 block -7, TRPC4 agonist 158, TRPC6 inh -5.1 | HEK293 TRPC6 ctr 183% | HEK293 MPD ctr 2 inactive | TRPC4 ctr mod 42% | TRPC4 ctr inh 2 inactive | TRPC6 inh conf inactive
CC(=O)c1sc2nsc(SCCN3CCCC3)c2c1N	TRPC6 inh -5.2 | HEK293 TRPC6 ctr 232% | HEK293 MPD ctr 2 inactive | TRPC4 ctr mod inactive | TRPC4 ctr inh 2 36% | TRPC6 inh conf inactive
COc1ccccc1-c1cc(C(=O)N/N=C\c2cn(C)nc2C)c2ccccc2n1	TRPC6 inh -5.91 | HEK293 TRPC6 ctr inactive | HEK293 MPD ctr 2 inactive | TRPC4 ctr mod inactive | TRPC4 ctr inh 2 inactive | TRPC6 inh conf 44.0%
O=C(NCCN1CCN(c2ccccc2)CC1)c1cccn2c(=O)c3ccccc3nc12	none
CCc1nnc(NC(=O)CSc2nnc(-c3ccccc3OC)n2-c2ccccc2)s1	TRPC6 activator 12 | HEK293 TRPC6 ctr 182% | HEK293 MPD ctr 2 inactive | TRPC4 ctr mod 40% | TRPC4 ctr inh 2 inactive | TRPC6 inh conf inactive | TRPC6 act conf 54%
